Source: PubChem
HIV Env fusion: HIV envelope-mediated fusion inhibition; inhibition, % at 12.3 µM; HeLa-JRFL Env/CEM21 cell fusion, luciferase; actives 1.1% (n = 360,000); AID 651610;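 active = mean replicate inhibition score of at least 50 and every replicate individually at or above 50; inconclusive = only one of the two criteria met; inactive = mean below 50 and not all replicates reaching 50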;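 note: 0% = plate neutral controls and 100% = maraviroc near 300 nM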
ERAP1 HTS inh: inhibitors of human ERAP1 aminopeptidase | actives 0.15% (n = 340,000) | inhibition, % at 10.7 µM | recombinant ERAP1, Leu-AMC fluorescence, 60 min;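 active = mean replicate inhibition of at least 30%, or all replicates individually reaching that 30% level; inactive = mean below 30% and not every replicate reaching it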;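 note: 0% = neutral control wells and 100% = L-leucinethiol positive control wells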
Target sequence (Q9NZ08 whole entry, looked up): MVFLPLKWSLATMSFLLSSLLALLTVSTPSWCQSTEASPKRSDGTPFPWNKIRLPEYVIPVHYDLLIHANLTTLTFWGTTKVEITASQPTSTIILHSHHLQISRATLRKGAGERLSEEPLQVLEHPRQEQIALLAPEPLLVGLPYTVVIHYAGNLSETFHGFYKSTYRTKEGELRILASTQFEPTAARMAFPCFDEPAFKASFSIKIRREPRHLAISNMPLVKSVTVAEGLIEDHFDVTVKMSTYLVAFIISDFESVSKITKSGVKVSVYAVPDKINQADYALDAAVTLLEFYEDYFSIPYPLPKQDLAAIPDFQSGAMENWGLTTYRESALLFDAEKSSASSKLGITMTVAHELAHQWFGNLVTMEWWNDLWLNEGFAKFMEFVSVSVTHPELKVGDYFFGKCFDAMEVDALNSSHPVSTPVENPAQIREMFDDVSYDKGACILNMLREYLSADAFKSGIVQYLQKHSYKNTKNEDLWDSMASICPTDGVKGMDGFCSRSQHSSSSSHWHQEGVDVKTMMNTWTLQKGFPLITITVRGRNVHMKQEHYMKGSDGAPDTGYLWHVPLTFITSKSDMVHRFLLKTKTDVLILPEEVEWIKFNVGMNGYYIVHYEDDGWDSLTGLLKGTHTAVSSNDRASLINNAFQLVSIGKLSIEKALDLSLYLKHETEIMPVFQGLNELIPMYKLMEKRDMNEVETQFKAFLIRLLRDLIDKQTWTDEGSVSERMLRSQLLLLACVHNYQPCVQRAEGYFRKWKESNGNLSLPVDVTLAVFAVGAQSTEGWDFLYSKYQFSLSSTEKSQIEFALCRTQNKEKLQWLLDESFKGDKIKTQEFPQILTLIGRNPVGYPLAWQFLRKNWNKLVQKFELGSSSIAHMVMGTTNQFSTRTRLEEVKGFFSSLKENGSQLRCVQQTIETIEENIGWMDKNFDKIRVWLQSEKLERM
esBAF inh: blocks esBAF chromatin remodeling in mouse ES cells. Bmi1-luciferase knock-in reporter, 24 h; 100% = twice the neutral-well signal. reporter increase, % at 12.5 µM. actives 2% (n = 350,000). AID 602393; in the data active = activation above about 40%; inconclusive = no clear call, values can overlap the other calls;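 note: 0% = median of the plate's neutral control wells and 100% = double that signal; a rise in the Bmi1 reporter signal indicates esBAF inhibition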
MITF act: activators of MITF-driven TRPM1 promoter activity in SK-MEL-5 cells | SK-MEL-5 TRPM1-promoter luciferase, 24 h; % of positive control, neutral wells = 0 | activation, % at 12.5 µM | actives 0.75% (n = 300,000) | AID 588334;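 active = mean activation of at least 80% with every replicate also reaching 80%; inconclusive = mean reaches 80% but some replicate falls short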;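 note: 0% = neutral control wells and 100% = parthenolide positive control wells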
Cneo AK release: causes C. neoformans cell lysis | adenylate kinase release luminescence, 4 h; normalised: neutral wells 0, clomiphene wells 100 | lysis activity, % at 15 µM | actives 0.2% (n = 360,000) | AID 651654;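 active = mean lysis activity across replicates of at least 80%, whatever share of replicates individually reach that level; inactive = mean lysis activity below 80%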
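Assay system: C. neoformans cells. Amount: yeast cell density of 5 × 10^6 cells/mL. Technique: AK luminescence. Buffer or medium: YPD. Times: static 4 h at 37 °C with compound, 1 h detection. Dosing: single-point compound dose. Read-out: lysis from increased AK signal.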
Wnt act: Wnt/beta-catenin pathway activation | Wnt/beta-catenin reporter cell assay, activator, plate reader | activation, % at 9.35 µM | actives 1.2% (n = 300,000) | AID 743398; in the data active = activation above about 30%, passing the limit was not always enough; inconclusive = no clear call, values can overlap the other calls;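 note: 0% = neutral control wells and 100% = positive control wells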
Active calls of the source: *; i = inactive; ? = inconclusive; . = no result given; [ ] = dose if it differs, or a comment. A selection: hits, their analogues and other compounds. The true share with any hit is near 3.5%.

SMILES | HIV Env fusion | ERAP1 HTS inh | esBAF inh | MITF act | Cneo AK release | Wnt act
CCOc1nc(N2CCOCC2)nc(C)c1[N+](=O)[O-] | -40.7 | 0.8 | 3.8 | -5.9 | . | 32.8*
Cc1[nH]c2ccccc2c1C(=O)C(=O)N1CCCc2ccccc21 | 0.8 | 2.5 | . | 10.7 | . | -3.4
CCS(=O)(=O)N1Cc2ccccc2CC1C(=O)Nc1cccc(OC)c1 (stereo unspecified) | -15.0 | -0.3 | 53.2* | 19.3 | -0.6 | 15.3
COc1ccc2ncn(-c3ccccc3)c2c1 | 68.4* | . | -10.4 | 37.0 | 2.1 | -9.0
Cc1cc2cc(CCNC(=O)c3cccs3)c(=O)[nH]c2cc1C | -52.5 | . | 81.7* | . | -1.3 | ?
COCCNCC(=O)N1c2ccccc2Sc2ccccc21 | 0.1 | -0.1 | -3.3 | . | 3.3 | 48.3*
C=CCOc1ccc(/C(O)=C2/C(=O)C(=O)N(CCCn3ccnc3)C2c2cccs2)cc1 (stereo unspecified) | . | . | 43.6* | 64.4 | -2.8 | -1.5
O=C(c1cc(COc2ccc3ncccc3c2)on1)N1CCC[C@H]1CO | 58.7* | 1.4 | . | -3.1 | 3.3 | -1.1
CC(=O)N(C)C[C@H]1Oc2ncc(-c3cccc(F)c3)cc2C(=O)N([C@H](C)CO)C[C@H]1C | 2.3[16.7 µM] | 0.6 | 3.5 | . | 0.8 | .
Cc1cccc(-c2nnc(-c3cccc(NC(=O)Cc4cccs4)c3)o2)c1 | . | . | 80.5* | 55.6 | 0.2 | .
C[C@@H]1CN([C@H](C)CO)C(=O)c2cccc(NS(=O)(=O)c3cccs3)c2O[C@@H]1CN(C)C(=O)Nc1ccc(C(F)(F)F)cc1 | . | 1.1 | 1.4 | . | 2.0 | .
CC(C)C[C@@]12C(=O)N(c3cccc(F)c3)C(=O)N1[C@H](c1ccc(F)cc1)[C@@H]1C(=O)N(C3CCCCC3)C(=O)[C@@H]12 | 9.3 | . | 2.8 | 0.5 | -2.1 | 2.4
CC(=O)c1c(C)[nH]c(C(=O)OCC(=O)c2ccc(C)s2)c1C | . | 1.9 | 56.2* | 61.8 | -2.1 | 20.8
C[C@H](CO)N1C[C@H](C)[C@H](CN(C)Cc2ccc(Oc3ccccc3)cc2)Oc2ccc(NC(=O)Nc3ccccc3)cc2C1=O | -11.3[16.7 µM] | 0.7 | -3.3 | . | 3.0 | .
O=C(Nc1nnc(-c2cccs2)s1)c1cccc(F)c1 | -14.7 | 0.7 | 60.0* | 32.5 | -3.5 | 39.3*
Cc1cccc(/N=C/c2sc3ccccc3c2O)n1 | -13.8 | -1.4 | 16.0 | 27.4 | 1.3 | 46.0*
CCCCC1(Cc2cccc([N+](=O)[O-])c2)C(=O)N(c2ccccc2)N(c2ccccc2)C1=O | 119.8* | . | -6.8 | -6.2 | 0.5 | -6.3
CC(=O)c1cccc(NC(=S)NC2CCCCCCC2)c1 | . | 5.1 | 15.0 | -9.9 | 129.0* | -1.2
CC(=O)Nc1cccc(-c2nc3ccccc3s2)c1 | -25.9 | -1.9 | 37.3 | 19.8 | . | 11.9
COc1ccc(CCNC(=O)CSc2nc(N)c(C#N)c(-c3cccs3)c2C#N)cc1OC | 118.6* | . | 3.9 | 0.3 | 7.3 | .
Cc1ccccc1OCC(=O)N/N=C/c1ccc([N+](=O)[O-])o1 | 0.0 | 3.0 | . | -77.0 | . | 2.3
CN(c1cccc(NC(=O)COc2ccc(Cl)cc2Cl)c1)S(C)(=O)=O | -27.6 | . | 37.5 | . | -3.2 | 37.3*
Cc1cccc(Nc2nc(-c3cccs3)cs2)n1 | . | . | 50.0* | 31.6 | -18.6 | 6.3
CCc1cc(CNC(=O)CCc2nnc(CCCc3ccccc3)o2)on1 | -30.5 | -4.8 | 57.1* | 89.2* | -0.4 | 43.5*
Cc1noc(C)c1NC(=O)N(C)C[C@H]1Oc2ccc(NS(=O)(=O)c3c(C)noc3C)cc2C(=O)N([C@@H](C)CO)C[C@@H]1C | -0.5[16.7 µM] | . | -4.9 | . | . | .
SMILES | HIV Env fusion | ERAP1 HTS inh | esBAF inh | MITF act | Cneo AK release | Wnt act
CS(=O)(=O)N1[C@H](C#N)[C@@H](c2ccc(-c3ccccc3F)cc2)[C@@H]1CO | 12.3[16.7 µM] | 0.9 | 2.7 | . | -5.1 | .
O=C(CCN1CCCCC1)NCC[C@@H]1CC[C@@H](NC(=O)c2ccc(F)cc2)[C@H](CO)O1 | 23.1[16.7 µM] | -2.7 | -2.8 | . | -2.4 | .
COc1ccccc1/C=N/NC(=S)NCc1ccco1 | 8.8 | 2.2 | . | . | 89.3* | 28.2
O=C(C[C@@H]1C[C@H]2c3cc(NC(=O)C4CCC4)ccc3O[C@H]2[C@H](CO)O1)NCc1ccccc1F | -4.9[16.7 µM] | -0.3 | -1.0 | . | 0.1 | .
COc1cccc(NC(=O)n2ncc3c(C)cccc32)c1 | -166.6 | -2.1 | -35.3 | 8.8 | -7.2 | 44.6*
CO[C@@H](CN(C)Cc1ccc2c(c1)OCO2)[C@H](C)CN(C(=O)Nc1ccc(F)cc1)[C@@H](C)CO | . | 1.0 | -3.0 | . | -7.1 | .
COCC(=O)N(C)C[C@@H]1Oc2ncc(C3=CCCC3)cc2C(=O)N([C@H](C)CO)C[C@@H]1C | -2.1[16.7 µM] | . | 2.6 | . | 11.2 | .
O=C(Nc1ccc(F)cc1)N1CCCCN2[C@H](CO)[C@@H](c3ccc(-c4ccccc4F)cc3)[C@H]2C1 | . | -0.3 | . | . | 5.6 | .
C[C@@H]1CCCCO[C@H](CN(C)Cc2ccc3c(c2)OCO3)[C@H](C)CN([C@H](C)CO)C(=O)c2cc(NC(=O)NC3CCCCC3)ccc2O1 | 7.7[16.7 µM] | 1.8 | -3.5 | . | 56.3 | .
Nc1c(C(=O)Nc2ccc3c(c2)OCCO3)nnn1Cc1cccc(Cl)c1 | . | 1.8 | 55.4* | 100.9* | . | 47.2*
CN1CCN(C(=S)SCc2nc(N)nc(Nc3ccc(F)cc3)n2)CC1 | -1.1 | 7.0 | . | 14.4 | 1.4 | 2.1
COC(=O)C1=C(C)N(C)C(=NCc2ccc3c(c2)OCO3)NC1c1ccc(C(F)(F)F)cc1 (stereo unspecified) | 57.2* | 0.4 | . | . | . | -0.5
Clc1ccccc1CSc1nnc(-c2ccncc2)o1 | -55.1 | . | 49.3* | . | 1.5 | .
Cc1ccccc1OCC(=O)Nc1cccc(N(C)S(C)(=O)=O)c1 | . | -0.2 | 13.1 | 24.0 | -0.4 | -1.5
COC(=O)c1sccc1NC(=O)Nc1ccc(F)cc1 | . | 4.9 | . | 5.0 | -1.0 | -3.5
C[C@H](CO)N1C[C@H](C)[C@@H](CN(C)C(=O)c2ccccc2)Oc2cc(C3=CCCCC3)ccc2S1(=O)=O | -5.6[16.7 µM] | 0.1 | 0.9 | . | 0.4 | .
CCC(C)(C)NC(=O)C(c1sccc1C)N(Cc1ccco1)C(=O)c1csnn1 (stereo unspecified) | 55.4* | 1.3 | -6.8 | -5.3 | 2.0 | -1.8
Cc1ccc(-c2cc(C(=O)N3CCCc4ccccc43)no2)cc1 | -70.6 | 3.1 | 71.8* | ? | -5.7 | 11.3
C[C@@H]1CN([C@H](C)CO)S(=O)(=O)c2ccc(C#Cc3ccc(F)cc3)cc2O[C@H]1CN(C)C(=O)NC1CCCC1 | 20.6[16.7 µM] | -4.5 | -13.3 | . | 82.4* | .
COc1ccc(OC)c(-c2csc(N(Cc3ccco3)C(=O)c3cccs3)n2)c1 | 17.1 | . | 2.7 | . | -2.0 | .
CCOc1ccccc1-n1nnnc1SCc1nc2ccccc2s1 | -16.5 | . | 7.1 | -2.2 | -0.6 | .
COC(=O)c1ccc2c(C)c(C3(O)CCCCC3)[nH]c2c1 | -48.5 | . | 66.2* | 74.0 | 10.6 | 24.8
COC(=O)C[C@H]1C=C[C@H](NS(=O)(=O)c2ccccc2F)[C@H](CO)O1 | -9.9[16.7 µM] | 1.1 | -2.3 | . | 3.0 | .
O=C(CSc1n[nH]c(-c2ccncc2)n1)NC1CCS(=O)(=O)C1 (stereo unspecified) | 25.5 | . | -3.3 | . | -0.1 | -2.2
